Reference: ChEMBL document CHEMBL1143701, “O2-acetoxymethyl-protected diazeniumdiolate-based NSAIDs (NONO-NSAIDs): synthesis, nitric oxide release, and biological evaluation studies” (Bioorg Med Chem, 2007)

Legend:
Rattus norvegicus [1] = test: Antiinflammatory activity against carrageenan-induced rat paw edema in orally dosed rat after 3 hrs; assay type: functional; settings: po, read-out: ID50 (the source's name)
Rattus norvegicus [2] = test: Gastric damage production in rat assessed as gastric ulcer index at 1.21 mmol/kg, po after 6 hrs; assay type: functional, Stomach
Summary of the method: (§1)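 Rats fasted 24 h (water allowed), given single oral dose suspended in 1.7 mL 1% methylcellulose; vehicle controls. Killed 6 h later by CO2; stomachs opened along greater curvature and ulcer lengths scored under magnifier. Ulcer index = total ulcer length (mm) summed over stomachs divided by animals (n = 4); mean ± SEM.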

Rattus norvegicus [3] = test: Gastric damage production in rat assessed as gastric ulcer index at 1.38 mmol/kg, po after 6 hrs; assay type: functional, Stomach; summary of the method: as §1
[4] = Effect on nitric oxide release in pH 7.4 PBS buffer using sievers […]; assay type: functional
Summary of the method: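 Prodrug in DMSO (46 or 77 mM stock), 10 μL injected into 3 mL deoxygenated phosphate buffer pH 7.4 at 37 °C in sealed cell; NO swept by nitrogen purge to chemiluminescence analyzer calibrated with NO/He standards; mol NO/mol compound from integrated peak area; time to ~50% of theoretical NO read graphically.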

[5] = Effect on nitric oxide release in presence of porcine liver esterase per mole using sievers […]; assay type: functional
Summary of the method: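 Porcine liver esterase (10 μL of suspension in 3.2 M ammonium sulfate) in 3 mL phosphate buffer pH 8.0; 10 μL of 46 or 77 mM DMSO stock injected; NO carried by nitrogen purge to chemiluminescence analyzer, quantified against calibration curve; time to 100% theoretical NO read graphically.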

[6] = biological target: T1, Prostaglandin G/H synthase 1 (Ovis aries, UniProt P05979); test: Inhibition of ovine COX1 by enzyme immuno assay
T1 sequence (P05979 whole entry): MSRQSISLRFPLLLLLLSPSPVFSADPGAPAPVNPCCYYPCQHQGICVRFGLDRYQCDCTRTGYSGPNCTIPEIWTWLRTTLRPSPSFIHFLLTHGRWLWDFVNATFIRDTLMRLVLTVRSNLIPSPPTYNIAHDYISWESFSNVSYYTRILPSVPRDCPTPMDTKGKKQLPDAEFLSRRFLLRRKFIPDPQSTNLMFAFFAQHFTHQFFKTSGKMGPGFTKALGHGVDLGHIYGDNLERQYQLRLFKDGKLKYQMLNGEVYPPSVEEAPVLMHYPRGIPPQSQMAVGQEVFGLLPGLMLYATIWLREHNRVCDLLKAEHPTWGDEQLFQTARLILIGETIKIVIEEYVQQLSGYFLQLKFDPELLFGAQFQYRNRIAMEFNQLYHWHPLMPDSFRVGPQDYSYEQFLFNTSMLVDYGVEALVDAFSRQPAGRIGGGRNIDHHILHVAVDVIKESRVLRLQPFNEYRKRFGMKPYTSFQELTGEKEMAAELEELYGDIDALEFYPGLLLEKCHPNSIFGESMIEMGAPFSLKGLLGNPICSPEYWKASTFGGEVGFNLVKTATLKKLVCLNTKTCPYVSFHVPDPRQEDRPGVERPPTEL

Rattus norvegicus [7] = test: Gastric damage production in rat assessed as gastric ulcer index at 0.08 mmol/kg, po after 6 hrs; assay type: functional, Stomach; summary of the method: as §1

| Compound | Activity [5] [mol/mol] | IC50 [6] [µM] | ED50 (Rattus norvegicus [1]) [µmol/kg] | Activity (Rattus norvegicus [2]) | Activity (Rattus norvegicus [3]) | Activity [4] [mol/mol] | Activity (Rattus norvegicus [7]) |
| --- | --- | --- | --- | --- | --- | --- | --- |
| CC(C)Cc1ccc(C(C)C(=O)O)cc1 (configuration not stated) [IBUPROFEN] |  |  | 327 | 45.8 |  |  |  |
| CC(=O)Oc1ccccc1C(=O)O [ASPIRIN] |  |  | 714 |  | 57.4 |  |  |
| CC(=O)OCO/N=[N+](\[O-])N(C)CCO | 2 |  |  |  |  | 1 |  |
| COc1ccc2c(c1)c(CC(=O)O)c(C)n2C(=O)c1ccc(Cl)cc1 [INDOMETHACIN] |  |  | 11.7 |  |  |  |  |

Further lines, with some results ahead:

| Activity [5] [mol/mol] | IC50 [6] [µM] | Compound | ED50 (Rattus norvegicus [1]) [µmol/kg] | Activity (Rattus norvegicus [2]) | Activity (Rattus norvegicus [3]) | Activity [4] [mol/mol] | Activity (Rattus norvegicus [7]) |
| --- | --- | --- | --- | --- | --- | --- | --- |
| 2 | > 100 | CC(=O)OCO/N=[N+](\[O-])N(C)CCOC(=O)C(C)c1ccc(CC(C)C)cc1 (configuration not stated) | 175 | 0 |  | 1.1 |  |
| 2 | > 100 | CC(=O)OCO/N=[N+](\[O-])N(C)CCOC(=O)c1ccccc1OC(C)=O | 553 |  | 0.84 | 1 |  |
| 2 | > 100 | COc1ccc2c(c1)c(CC(=O)OCCN(C)/[N+]([O-])=N/OCOC(C)=O)c(C)n2C(=O)c1ccc(Cl)cc1 | 20.3 |  |  | 0.9 | 1.3 |
